{"source": "ChEMBL document CHEMBL4364301", "about": "(Eur J Med Chem, 2019)", "assay_type_in_all_cases": "functional", "key": {"CWR22R [1]": {"system": "CWR22R", "assay": "Antiproliferative activity against human 22Rv1 cells assessed as reduction in cell growth incubated for 96 hrs by propidium iodide based 2D monolayer assay", "conditions": "22Rv1, 96 h", "in_short": "(§1)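 After 24 h recovery, compound in medium or medium alone (control wells) was added at 10 half-log concentrations from 0.0032 to 100 µM, in triplicate, with at most 0.3% DMSO. After 96 h, wells were PBS-washed, stained with 7 µg/ml PI and 0.1% Triton X-100, and fluorescence read at 530/620 nm. IC50 came from a 4-parameter fit, geometric mean.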"}, "LNCaP [2]": {"system": "LNCaP", "assay": "Antiproliferative activity against human LNCAP cells assessed as reduction in cell growth incubated for 96 hrs by propidium iodide based 2D monolayer assay", "in_short": "as §1"}, "VCaP [3]": {"system": "VCaP", "assay": "Antiproliferative activity against human VCaP cells assessed as reduction in cell growth incubated for 96 hrs by propidium iodide based 2D monolayer assay", "in_short": "(§2)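 VCaP cells in RPMI 1640 with 10% FCS at 37 °C, 5% CO2, seeded 4,000–20,000 cells/well and left 24 h before dosing. Compounds from DMSO stocks were diluted in half-log steps in medium, 10 concentrations 0.0032–100 μM, triplicate wells, max 0.3% DMSO. After 96 h, cells were washed, stained with 7 μg/ml propidium iodide plus 0.1% Triton X-100 for 1–2 h at room temperature, and fluorescence read at ex 530/em 620 nm.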"}, "VCaP [4]": {"system": "VCaP", "assay": "Antiproliferative activity against human VCaP cells assessed as T/C value at 3.2 x 10^-2 uM incubated for 96 hrs by propidium iodide based 2D monolayer assay", "in_short": "as §2"}, "VCaP [5]": {"system": "VCaP", "assay": "Antiproliferative activity against human VCaP cells assessed as T/C value at 3.2 x 10^-1 uM incubated for 96 hrs by propidium iodide based 2D monolayer assay", "in_short": "as §2"}, "VCaP [6]": {"system": "VCaP", "assay": "Antiproliferative activity against human VCaP cells assessed as T/C value at 1 uM incubated for 96 hrs by propidium iodide based 2D monolayer assay", "in_short": "(§3)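 Cells were kept in RPMI 1640 with 25 mM HEPES, 10% FCS and gentamicin at 37 °C under 5% CO2, and plated at 4,000-20,000 cells/well. After 24 h recovery, compound in medium or medium alone (control wells) was added at 10 half-log concentrations from 0.0032 to 100 µM, in triplicate, with at most 0.3% DMSO. After 96 h, wells were PBS-washed, stained with 7 µg/ml PI and 0.1% Triton X-100, and fluorescence read at 530/620 nm. IC50 came from a 4-parameter fit, geometric mean.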"}, "VCaP [7]": {"system": "VCaP", "assay": "Antiproliferative activity against human VCaP cells assessed as T/C value at 3.2 uM incubated for 96 hrs by propidium iodide based 2D monolayer assay", "in_short": "as §3"}, "VCaP [8]": {"system": "VCaP", "assay": "Antiproliferative activity against human VCaP cells assessed as T/C value at 1 x 10^1 uM incubated for 96 hrs by propidium iodide based 2D monolayer assay", "in_short": "as §3"}, "VCaP [9]": {"system": "VCaP", "assay": "Antiproliferative activity against human VCaP cells assessed as T/C value at 1 x 10^2 uM incubated for 96 hrs by propidium iodide based 2D monolayer assay", "in_short": "as §3"}, "LNCaP [10]": {"system": "LNCaP", "assay": "Antiproliferative activity against human LNCAP cells assessed as T/C value at 3.2 x 10^-3 uM incubated for 96 hrs by propidium iodide based 2D monolayer assay", "in_short": "as §3"}, "LNCaP [11]": {"system": "LNCaP", "assay": "Antiproliferative activity against human LNCAP cells assessed as T/C value at 1 x 10^-2 uM incubated for 96 hrs by propidium iodide based 2D monolayer assay", "in_short": "as §3"}, "LNCaP [12]": {"system": "LNCaP", "assay": "Antiproliferative activity against human LNCAP cells assessed as T/C value at 3.2 x 10^-2 uM incubated for 96 hrs by propidium iodide based 2D monolayer assay", "in_short": "as §3"}, "LNCaP [13]": {"system": "LNCaP", "assay": "Antiproliferative activity against human LNCAP cells assessed as T/C value at 1 x 10^-1 uM incubated for 96 hrs by propidium iodide based 2D monolayer assay", "in_short": "as §3"}, "LNCaP [14]": {"system": "LNCaP", "assay": "Antiproliferative activity against human LNCAP cells assessed as T/C value at 3.2 x 10^-1 uM incubated for 96 hrs by propidium iodide based 2D monolayer assay", "in_short": "as §3"}, "LNCaP [15]": {"system": "LNCaP", "assay": "Antiproliferative activity against human LNCAP cells assessed as T/C value at 1 uM incubated for 96 hrs by propidium iodide based 2D monolayer assay", "in_short": "as §3"}, "LNCaP [16]": {"system": "LNCaP", "assay": "Antiproliferative activity against human LNCAP cells assessed as T/C value at 3.2 uM incubated for 96 hrs by propidium iodide based 2D monolayer assay", "in_short": "as §3"}, "LNCaP [17]": {"system": "LNCaP", "assay": "Antiproliferative activity against human LNCAP cells assessed as T/C value at 1 x 10^1 uM incubated for 96 hrs by propidium iodide based 2D monolayer assay", "in_short": "as §3"}, "LNCaP [18]": {"system": "LNCaP", "assay": "Antiproliferative activity against human LNCAP cells assessed as T/C value at 3.2 x 10^1 uM incubated for 96 hrs by propidium iodide based 2D monolayer assay", "in_short": "as §3"}, "CWR22R [19]": {"system": "CWR22R", "assay": "Antiproliferative activity against human 22Rv1 cells assessed as T/C value at 3.2 x 10^-3 uM incubated for 96 hrs by propidium iodide based 2D monolayer assay", "in_short": "as §3"}, "CWR22R [20]": {"system": "CWR22R", "assay": "Antiproliferative activity against human 22Rv1 cells assessed as T/C value at 1 x 10^-2 uM incubated for 96 hrs by propidium iodide based 2D monolayer assay", "in_short": "as §3"}, "CWR22R [21]": {"system": "CWR22R", "assay": "Antiproliferative activity against human 22Rv1 cells assessed as T/C value at 3.2 x 10^-2 uM incubated for 96 hrs by propidium iodide based 2D monolayer assay", "in_short": "as §3"}, "CWR22R [22]": {"system": "CWR22R", "assay": "Antiproliferative activity against human 22Rv1 cells assessed as T/C value at 1 x 10^-1 uM incubated for 96 hrs by propidium iodide based 2D monolayer assay", "in_short": "as §3"}, "CWR22R [23]": {"system": "CWR22R", "assay": "Antiproliferative activity against human 22Rv1 cells assessed as T/C value at 1 uM incubated for 96 hrs by propidium iodide based 2D monolayer assay", "in_short": "as §3"}, "CWR22R [24]": {"system": "CWR22R", "assay": "Antiproliferative activity against human 22Rv1 cells assessed as T/C value at 3.2 x 10^1 uM incubated for 96 hrs by propidium iodide based 2D monolayer assay", "in_short": "as §3"}, "CWR22R [25]": {"system": "CWR22R", "assay": "Antiproliferative activity against human 22Rv1 cells assessed as T/C value at 1 x 10^2 uM incubated for 96 hrs by propidium iodide based 2D monolayer assay", "in_short": "as §3"}, "DU-145 [26]": {"system": "DU-145", "assay": "Antiproliferative activity against human DU145 cells assessed as T/C value at 3.2 x 10^-3 uM incubated for 96 hrs by propidium iodide based 2D monolayer assay", "in_short": "as §1"}, "DU-145 [27]": {"system": "DU-145", "assay": "Antiproliferative activity against human DU145 cells assessed as T/C value at 1 x 10^-2 uM incubated for 96 hrs by propidium iodide based 2D monolayer assay", "in_short": "as §1"}, "DU-145 [28]": {"system": "DU-145", "assay": "Antiproliferative activity against human DU145 cells assessed as T/C value at 3.2 x 10^-2 uM incubated for 96 hrs by propidium iodide based 2D monolayer assay", "in_short": "as §1"}, "DU-145 [29]": {"system": "DU-145", "assay": "Antiproliferative activity against human DU145 cells assessed as T/C value at 1 x 10^-1 uM incubated for 96 hrs by propidium iodide based 2D monolayer assay", "in_short": "as §1"}, "DU-145 [30]": {"system": "DU-145", "assay": "Antiproliferative activity against human DU145 cells assessed as T/C value at 3.2 uM incubated for 96 hrs by propidium iodide based 2D monolayer assay", "in_short": "as §3"}, "DU-145 [31]": {"system": "DU-145", "assay": "Antiproliferative activity against human DU145 cells assessed as T/C value at 3.2 x 10^1 uM incubated for 96 hrs by propidium iodide based 2D monolayer assay", "in_short": "as §3"}, "DU-145 [32]": {"system": "DU-145", "assay": "Antiproliferative activity against human DU145 cells assessed as T/C value at 1 x 10^2 uM incubated for 96 hrs by propidium iodide based 2D monolayer assay", "in_short": "as §3"}}}
{"smiles": "CC(O)(CSc1cc(C(F)(F)F)cc(C(F)(F)F)c1)C(=O)Nc1cccc(C(F)(F)C(F)(F)F)c1", "note": "(racemic)", "values": [{"measurement": "IC50", "setting": "CWR22R [1]", "value": 4.2, "unit": "µM"}, {"measurement": "IC70", "setting": "CWR22R [1]", "value": 5.41, "unit": "µM"}, {"measurement": "IC50", "setting": "LNCaP [2]", "value": 3.9, "unit": "µM"}, {"measurement": "IC70", "setting": "LNCaP [2]", "value": 4.68, "unit": "µM"}, {"measurement": "IC50", "setting": "VCaP [3]", "value": 8.6, "unit": "µM"}, {"measurement": "IC70", "setting": "VCaP [3]", "value": 11.7, "unit": "µM"}, {"measurement": "T/C", "setting": "VCaP [4]", "value": 98, "unit": "%"}, {"measurement": "T/C", "setting": "VCaP [5]", "value": 109, "unit": "%"}, {"measurement": "T/C", "setting": "VCaP [6]", "value": 93, "unit": "%"}, {"measurement": "T/C", "setting": "VCaP [7]", "value": 102, "unit": "%"}, {"measurement": "T/C", "setting": "VCaP [8]", "value": 38, "unit": "%"}, {"measurement": "T/C", "setting": "VCaP [9]", "value": 11, "unit": "%"}, {"measurement": "T/C", "setting": "LNCaP [10]", "value": 90, "unit": "%"}, {"measurement": "T/C", "setting": "LNCaP [11]", "value": 93, "unit": "%"}, {"measurement": "T/C", "setting": "LNCaP [12]", "value": 99, "unit": "%"}, {"measurement": "T/C", "setting": "LNCaP [13]", "value": 97, "unit": "%"}, {"measurement": "T/C", "setting": "LNCaP [14]", "value": 111, "unit": "%"}, {"measurement": "T/C", "setting": "LNCaP [15]", "value": 107, "unit": "%"}, {"measurement": "T/C", "setting": "LNCaP [16]", "value": 72, "unit": "%"}, {"measurement": "T/C", "setting": "LNCaP [17]", "value": 8, "unit": "%"}, {"measurement": "T/C", "setting": "LNCaP [18]", "value": 6, "unit": "%"}, {"measurement": "T/C", "setting": "CWR22R [19]", "value": 104, "unit": "%"}, {"measurement": "T/C", "setting": "CWR22R [20]", "value": 109, "unit": "%"}, {"measurement": "T/C", "setting": "CWR22R [21]", "value": 112, "unit": "%"}, {"measurement": "T/C", "setting": "CWR22R [22]", "value": 106, "unit": "%"}, {"measurement": "T/C", "setting": "CWR22R [23]", "value": 107, "unit": "%"}, {"measurement": "T/C", "setting": "CWR22R [24]", "value": 7, "unit": "%"}, {"measurement": "T/C", "setting": "CWR22R [25]", "value": 5, "unit": "%"}, {"measurement": "T/C", "setting": "DU-145 [26]", "value": 117, "unit": "%"}, {"measurement": "T/C", "setting": "DU-145 [27]", "value": 121, "unit": "%"}, {"measurement": "T/C", "setting": "DU-145 [28]", "value": 123, "unit": "%"}, {"measurement": "T/C", "setting": "DU-145 [29]", "value": 135, "unit": "%"}, {"measurement": "T/C", "setting": "DU-145 [30]", "value": 133, "unit": "%"}, {"measurement": "T/C", "setting": "DU-145 [31]", "value": 8, "unit": "%"}, {"measurement": "T/C", "setting": "DU-145 [32]", "value": 2, "unit": "%"}]}
